Test results published in ChEMBL document CHEMBL3244091, “Effects of thiophene analogues of chloroamphetamines on central serotonergic mechanisms” (J Med Chem, 1978).
Active and inactive are the calls of the source. The rule behind the calls is not given here.

System: Rattus norvegicus
Assay: Inhibition of SERT-mediated 5-HT uptake in Wistar rat brain at 15 mg/kg, ip measured after 7 days
Type: functional
Settings: 168 h, route intraperitoneal
Outline: (§1)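 Male Wistar-derived rats were dosed ip (saline vehicle) and killed 24 h or 7 days later. Whole brains were homogenized in 8 vol 0.25 M sucrose.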

SMILES | inhibition in vivo at 15 mg/kg [%]
CC(N)Cc1cc(Cl)c(Cl)s1.Cl (racemic) | 32.4

System: not listed separately
Assay: Toxicity in ip dosed ICR Swiss mouse
Type: organism-based
Settings: in vivo

SMILES | LD50 [mg/kg]
CC(N)Cc1cccs1.Cl (racemic) | 162
CC(N)Cc1ccc(Cl)s1.Cl (racemic) | 113
CC(N)Cc1sccc1Cl.Cl (racemic) | 101
CC(N)Cc1cc(Cl)c(Cl)s1.Cl (racemic) | 133
CC(N)Cc1scc(Cl)c1Cl.Cl (racemic) | 121
CC(N)Cc1sc(Cl)cc1Cl.Cl (racemic) | 135
CC(N)Cc1ccc(Cl)cc1.Cl (racemic) | 64
CC(N)Cc1cc(Cl)cs1.Cl (racemic) | 128

System: Mus musculus
Assay: Increase in spontaneous locomotor activity in ICR Swiss mouse at 10 mg/kg, ip measured after 30 to 270 mins post compound administration
Type: functional, organism-based
Parameters: dose 10 mg/kg
Settings: not given
Outline: (§2)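 Male ICR Swiss mice (20-25 g), compound in saline ip, housed three per cage at ≤18 °C. Starting 30 min and 4.5 h after injection, each mouse was placed in a circular actophotometer (25 cm diameter, four photocells, central light) for 30 min. A count was scored per cross of two consecutive beams (locomotion only). Means of at least eight animals per group.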

SMILES | Activity
CC(N)Cc1cccs1.Cl (racemic) | Active
CC(N)Cc1ccc(Cl)s1.Cl (racemic) | Active
CC(N)Cc1sccc1Cl.Cl (racemic) | inactive
CC(N)Cc1cc(Cl)c(Cl)s1.Cl (racemic) | Active
CC(N)Cc1scc(Cl)c1Cl.Cl (racemic) | Active
CC(N)Cc1sc(Cl)cc1Cl.Cl (racemic) | inactive
CC(N)Cc1cc(Cl)cs1.Cl (racemic) | Active

System: Mus musculus
Assay: Increase in spontaneous locomotor activity in ICR Swiss mouse at 10 mg/kg, ip measured after 4 hrs post compound administration
Type: functional, organism-based
Parameters: dose 10 mg/kg
Settings: not given
Outline: as §2

SMILES | Activity
CC(N)Cc1ccc(Cl)s1.Cl (racemic) | Active
CC(N)Cc1ccc(Cl)cc1.Cl (racemic) | Active

System: Rattus norvegicus
Assay: Inhibition of SERT-mediated 5-HT uptake in Wistar rat brain at 7.5 mg/kg, ip measured after 7 days
Type: functional
Settings: 168 h, route intraperitoneal
Outline: as §1

SMILES | inhibition in vivo at 7.5 mg/kg [%]
CC(N)Cc1ccc(Cl)cc1.Cl (racemic) | 34.3

System: Rattus norvegicus
Assay: Reduction in 5-HT level in Wistar rat brain synaptosomes at 7.5 mg/kg, ip measured after 4 hrs by fluorometric assay
Type: functional
Parameters: scale not given: the % may be the effect or the level left
Settings: route intraperitoneal

SMILES | Activity [%]
CC(N)Cc1ccc(Cl)cc1.Cl (racemic) | 48.6

System: Rattus norvegicus
Assay: Reduction in 5-HT level in Wistar rat brain synaptosomes at 15 mg/kg, ip measured after 24 hrs by fluorometric assay
Type: functional
Parameters: scale not given: the % may be the effect or the level left
Settings: route intraperitoneal

SMILES | Activity [%]
CC(N)Cc1ccc(Cl)s1.Cl (racemic) | 15.4
CC(N)Cc1cc(Cl)c(Cl)s1.Cl (racemic) | 50.7
CC(N)Cc1scc(Cl)c1Cl.Cl (racemic) | 11.7
CC(N)Cc1sc(Cl)cc1Cl.Cl (racemic) | 13.3
CC(N)Cc1cc(Cl)cs1.Cl (racemic) | 18.3

System: Rattus norvegicus
Assay: Inhibition of SERT-mediated 5-HT uptake in Wistar rat brain at 15 mg/kg, ip measured after 24 hrs
Type: functional
Settings: route intraperitoneal
Outline: as §1

SMILES | inhibition in vivo at 15 mg/kg [%]
CC(N)Cc1ccc(Cl)s1.Cl (racemic) | 4.1
CC(N)Cc1cc(Cl)c(Cl)s1.Cl (racemic) | 30.4
CC(N)Cc1scc(Cl)c1Cl.Cl (racemic) | 0.4
CC(N)Cc1sc(Cl)cc1Cl.Cl (racemic) | 24.5
CC(N)Cc1cc(Cl)cs1.Cl (racemic) | 6.7

Target: Sodium-dependent serotonin transporter (Rattus norvegicus) (UniProt P31652)
Assay: Inhibition of SERT-mediated 5-HT uptake in Wistar rat brain synaptosomes at 0.2 uM
Type: subcellular
Settings: not given

Sodium-dependent serotonin transporter (Rattus norvegicus), sequence (P31652 whole entry): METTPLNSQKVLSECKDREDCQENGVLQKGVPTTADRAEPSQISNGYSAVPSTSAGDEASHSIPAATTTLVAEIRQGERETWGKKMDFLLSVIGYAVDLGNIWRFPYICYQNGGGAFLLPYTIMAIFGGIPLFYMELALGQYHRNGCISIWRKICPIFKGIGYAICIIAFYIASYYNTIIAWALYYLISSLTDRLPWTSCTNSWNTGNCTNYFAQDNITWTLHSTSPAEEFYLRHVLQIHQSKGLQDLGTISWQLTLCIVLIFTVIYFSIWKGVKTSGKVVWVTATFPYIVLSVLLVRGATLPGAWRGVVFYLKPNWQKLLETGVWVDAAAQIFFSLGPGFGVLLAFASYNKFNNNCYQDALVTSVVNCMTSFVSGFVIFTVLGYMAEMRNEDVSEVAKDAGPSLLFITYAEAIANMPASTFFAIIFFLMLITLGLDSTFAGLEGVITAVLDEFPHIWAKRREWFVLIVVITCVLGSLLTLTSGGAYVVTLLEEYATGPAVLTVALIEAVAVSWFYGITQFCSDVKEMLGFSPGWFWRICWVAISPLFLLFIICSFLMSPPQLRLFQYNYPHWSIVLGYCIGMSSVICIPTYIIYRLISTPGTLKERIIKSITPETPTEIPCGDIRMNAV

SMILES | inhibition [%]
CC(N)Cc1cccs1.Cl (racemic) | 5.3
CC(N)Cc1ccc(Cl)s1.Cl (racemic) | 17.7
CC(N)Cc1sccc1Cl.Cl (racemic) | 6.6
CC(N)Cc1cc(Cl)c(Cl)s1.Cl (racemic) | 40.5
CC(N)Cc1scc(Cl)c1Cl.Cl (racemic) | 27.5
CC(N)Cc1sc(Cl)cc1Cl.Cl (racemic) | 19.4
CC(N)Cc1ccc(Cl)cc1.Cl (racemic) | 38.4
CC(N)Cc1cc(Cl)cs1.Cl (racemic) | 18.7

System: Rattus norvegicus
Assay: Reduction in 5-HT level in Wistar rat brain synaptosomes at 15 mg/kg, ip measured after 7 days by fluorometric assay
Type: functional
Parameters: scale not given: the % may be the effect or the level left
Settings: route intraperitoneal

SMILES | Activity [%]
CC(N)Cc1cc(Cl)c(Cl)s1.Cl (racemic) | 41.6

System: Rattus norvegicus
Assay: Reduction in 5-HT level in Wistar rat brain synaptosomes at 15 mg/kg, ip measured after 4 hrs by fluorometric assay
Type: functional
Parameters: scale not given: the % may be the effect or the level left
Settings: route intraperitoneal

SMILES | Activity [%]
CC(N)Cc1cccs1.Cl (racemic) | 4.3
CC(N)Cc1ccc(Cl)s1.Cl (racemic) | 14.5
CC(N)Cc1sccc1Cl.Cl (racemic) | 2.8
CC(N)Cc1cc(Cl)c(Cl)s1.Cl (racemic) | 49.3
CC(N)Cc1scc(Cl)c1Cl.Cl (racemic) | 10.3
CC(N)Cc1sc(Cl)cc1Cl.Cl (racemic) | 12.1
CC(N)Cc1cc(Cl)cs1.Cl (racemic) | 22.1

Organism: Rattus norvegicus
Assay: Ratio of PCA IC50 to compound IC50 for MAO in Wistar rat brain using [3H]serotonin as substrate
Settings: not given

SMILES | Ratio IC50
CC(N)Cc1scc(Cl)c1Cl.Cl (racemic) | 15

System: not listed separately
Assay: Inhibition of MAO in Wistar rat brain using [3H]serotonin as substrate
Settings: not given

SMILES | IC50 [nM]
CC(N)Cc1scc(Cl)c1Cl.Cl (racemic) | 250
CC(N)Cc1sc(Cl)cc1Cl.Cl (racemic) | 2500
CC(N)Cc1ccc(Cl)cc1.Cl (racemic) | 3700

System: Rattus norvegicus
Assay: Reduction in 5-HT level in Wistar rat brain synaptosomes at 7.5 mg/kg, ip measured after 7 days by fluorometric assay
Type: functional
Parameters: scale not given: the % may be the effect or the level left
Settings: route intraperitoneal

SMILES | Activity [%]
CC(N)Cc1ccc(Cl)cc1.Cl (racemic) | 63.7

System: Rattus norvegicus
Assay: Reduction in 5-HT level in Wistar rat brain synaptosomes at 7.5 mg/kg, ip measured after 24 hrs by fluorometric assay
Type: functional
Parameters: scale not given: the % may be the effect or the level left
Settings: route intraperitoneal

SMILES | Activity [%]
CC(N)Cc1ccc(Cl)cc1.Cl (racemic) | 47.6

Target: Sodium-dependent serotonin transporter (Rattus norvegicus, UniProt P31652)
Assay: Inhibition of SERT-mediated 5-HT uptake in Wistar rat brain synaptosomes
Type: subcellular
Settings: not given

Sodium-dependent serotonin transporter, sequence (P31652 whole entry): as above

SMILES | IC50 [nM]
CC(N)Cc1cc(Cl)c(Cl)s1.Cl (racemic) | 450
CC(N)Cc1ccc(Cl)cc1.Cl (racemic) | 500

System: Rattus norvegicus
Assay: Inhibition of SERT-mediated 5-HT uptake in Wistar rat brain at 7.5 mg/kg, ip measured after 24 hrs
Type: functional
Settings: route intraperitoneal
Outline: as §1

SMILES | inhibition in vivo at 7.5 mg/kg [%]
CC(N)Cc1ccc(Cl)cc1.Cl (racemic) | 45.5
